Experimental data: article PMC11429891 (bioRxiv, 2024)
Each block holds one compound with its values, some of them ahead of it. Bridge positions count the residues as written; N and C are the ends. Peptide text beside a SMILES is read from it.

How the values were obtained:
[1] = test system: adhesion of U87MG cells to collagen VI; test: U87MG adhesion to collagen VI-coated plates; assay type: cell-based; conditions: CES 30μM, 24 h, then 48 h, DAPI nuclei count
Summary of the method: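 Wells were coated with collagen VI (5 µg/cm² from 50 µg/ml in 500 mM acetic acid) for 1 h at room temperature, then washed with PBS. U87MG cells were seeded with or without anti-SNAP25 antibody (5 µg/mL) or 30 µM test peptide. Medium was changed at 24 h and culture continued 48 h. Cells were fixed in 4% PFA, blocked and DAPI-stained, and nuclei were counted per image area (1.2 mm²).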

[2] = test system: U87MG cells; test: Viability without laser irradiation; assay type: cell-based; conditions: up to 30μM, 30 min at 37°C, no laser irradiation, 24 h, MTS
[3] = biological target: human recombinant SNAP25 (Homo sapiens, UniProt P60880); test: Quartz crystal microbalance binding to SNAP25
Sequence of human recombinant SNAP25 (P60880 whole entry): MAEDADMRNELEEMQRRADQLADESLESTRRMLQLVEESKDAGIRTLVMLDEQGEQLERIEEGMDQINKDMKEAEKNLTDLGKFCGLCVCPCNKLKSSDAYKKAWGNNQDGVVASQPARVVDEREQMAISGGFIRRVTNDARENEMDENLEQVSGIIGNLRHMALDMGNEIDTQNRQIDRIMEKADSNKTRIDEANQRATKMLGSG
Summary of the method: (§1)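 The 5 MHz Cr/Au quartz crystal was cleaned with isopropanol, ethanol and water. It was treated with 20 mM mercaptopropanesulfonate in 10 mM H₂SO₄ for 30 min, then with 10 µM (monomer) poly(allylamine hydrochloride) at pH 8 for 10 min. Human recombinant SNAP25 or BSA was deposited at 0.01 mg/mL for 10 min. After a baseline in 500 µL PBS, 50 µL of 300 µM peptide stock in PBS was added and mass change recorded.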

[4] = Quartz crystal microbalance, PAH-BSA control multilayer; assay type: binding; conditions: label-free, peptide 30μM final in PBS
Summary of the method: as §1

[5] = Quartz crystal microbalance, PAH control layer; assay type: binding; conditions: label-free, peptide 30μM final in PBS
[6] = test system: AD brain vasculature; conditions: ref [9], cited from earlier work
[7] = test system: connective tissue growth factor (CTGF) bound to the vascular extracellular matrix; conditions: ref [9]; cited from earlier work
[8] = test system: WT-GBM tumors; test: In vivo homing, WT-GBM glioblastoma model; design: species or system mice (Fox/Nu); conditions: 30 nmoles i.v., 60 min circulation, n=3
Summary of the method: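 Fox/Nu mice received 7×10^5 WT-GBM cells stereotactically into the right striatum and were used 6-7 days later. FAM-labelled peptide (30 nmol in PBS) was given i.v. and circulated 60 min. Mice were perfused intracardially with PBS, and organs were fixed in 4% PFA pH 7.4 overnight, sucrose-cryoprotected and OCT-embedded. 10 µm sections were stained without permeabilization for FAM and CD31 (primary 1/100 overnight 4°C; secondary 1/200). n=3.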

[9] = test system: healthy brain; test: In vivo homing, healthy brain; design: species or system mice; conditions: 30 nmoles i.v., 60 min circulation, n=3
Summary of the method: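 Healthy (non-tumor) mice received FAM-labelled peptide, 30 nmol i.v. in PBS, for 60 min. Mice were perfused with PBS, and brains were fixed in 4% PFA, cryoprotected in sucrose and embedded in OCT. Sections were stained without permeabilization for FAM and SNAP25 (primary 1/100 overnight at 4°C, secondary 1/200). n=3.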

[10] = test system: recombinant SNAP25; test: ELISA binding to SNAP25-coated plates; design: species or system human; conditions: plates coated with recombinant SNAP25, FAM-labeled peptide
[11] = test system: Casein; test: ELISA binding to casein-coated plates; conditions: plates coated with Casein, FAM-labeled peptide
[12] = test system: intracranial U87MG glioblastoma; test: In vivo homing, intracranial U87MG glioblastoma; design: species or system mice (female athymic nude), human U87MG xenograft; conditions: 30 nmoles i.v., 60 min circulation
Summary of the method: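 Tumors were induced in female athymic nude mice by intracranial injection of 3×10^5 U87MG cells into the right striatum (2 mm lateral, 2 mm posterior to bregma, 2.5 mm deep) and grown 9 days. Mice received FAM-labelled peptide, 30 nmol in PBS i.v., for 60 min, then PBS perfusion, 4% PFA fixation, sucrose and OCT. 10 µm sections were stained without permeabilization for FAM with CD31 or SNAP25. n=3.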

[13] = test system: MCF10CA1a tumors; test: In vivo homing, orthotopic MCF10CA1a breast tumors; design: species or system athymic nude mice, human triple-negative breast cancer cells; conditions: 30 nmoles i.v., 60 min circulation, n=3
Summary of the method: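 Orthotopic breast tumors: athymic nude mice were given 2×10^6 MCF10CA1a cells in PBS into the mammary gland and used 14 days later. FAM-labelled peptide (30 nmol in PBS) was injected i.v. and circulated 60 min, followed by PBS perfusion, overnight 4% PFA fixation, sucrose and OCT embedding. 10 µm sections were immunostained for FAM without permeabilization. n=3.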

[14] = test system: U87MG cells; test: Photodynamic cytotoxicity; assay type: cell-based, human; conditions: 24 h, MTS
Summary of the method: (§2)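 Cells (30.000/well) were attached overnight, then exposed 30 min to peptide–verteporfin conjugates at 3 µM final. Wells were washed 3× with full medium and refreshed. Irradiation used a 690 nm laser, 10 J/cm² at 160 mW/cm². After 24 h further culture, viability was measured by MTS/PMS (2 h, 37 °C, 5% CO₂), reading absorbance at 492 nm.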

[15] = test system: SK-N-AS cells; test: Photodynamic cytotoxicity; assay type: cell-based; conditions: 3μM conjugate, 30 min, 3 washes, 690nm laser 10 J/cm^2 (160 mW/cm^2), 24 h, MTS
Summary of the method: as §2

[16] = test system: HEK293T cells; test: Photodynamic cytotoxicity; assay type: cell-based; conditions: 3μM conjugate, 30 min, 3 washes, 690nm laser 10 J/cm^2 (160 mW/cm^2), 24 h, MTS
Summary of the method: as §2

[17] = test system: LN229 cells; test: Photodynamic cytotoxicity; assay type: cell-based; conditions: 3μM conjugate, 30 min, 3 washes, 690nm laser 10 J/cm^2 (160 mW/cm^2), 24 h, MTS
Summary of the method: as §2

[18] = test system: recombinant SNAP25; test: Binding of SNAP25 to ECM array; design: species or system human; conditions: recombinant SNAP25 1/200, overnight 4°C, A488 anti-SNAP25 detection
Summary of the method: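 Array slide of ECM proteins (collagens I, III, IV, V, VI, fibronectin, laminin, vitronectin, tropoelastin) washed in PBS and PBST, then blocked 1 h at room temperature in 5% BSA/5% FBS in PBST. Human recombinant SNAP25 was applied at 1/200 in 1/5-diluted blocking buffer overnight at 4°C. Bound protein was detected with A488 anti-SNAP25 at 1/200 overnight at 4°C, then imaged by fluorescence in the green channel.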

[19] = test system: control protein (recombinant mouse macrophage colony-stimulating factor (M-CSF)); test: Surface plasmon resonance, control protein; assay type: binding; conditions: control protein of similar molecular weight, immobilized in the same way, 20 °C
Summary of the method: (§3)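 SPR was run at 20 °C on an NTA sensor chip conditioned with 10 mM HCl, 200 mM imidazole and EDTA, then activated with 40 mM NiCl₂. His-tagged ligand was captured on channel 2 only: human recombinant SNAP25 at 150 µg/mL, or the control mouse M-CSF (28 kDa, 9-His) at 10 µg/mL. Collagen V or VI at 20 µg/ml in PBS flowed through both channels at 20 µl/min. Data were fitted to a one-to-one model.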

[20] = test system: U87MG cells; test: U87MG cell culture on collagens V and VI, morphology; assay type: cell-based; conditions: versus plastic (colonies); 5μg/cm^2 collagen coating
Summary of the method: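 Plates were coated for 1 h at room temperature with bovine collagen VI or human collagen V (5 µg/cm², from 50 µg/ml in 500 mM acetic acid) and washed twice with PBS. U87MG cells were seeded and grown 24 h, then given fresh medium for another 48 h. Cells were fixed in 4% PFA, blocked, DAPI-stained and imaged by fluorescence microscopy.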

[21] = biological target: recombinant SNAP25; test: Surface plasmon resonance, immobilized SNAP25; assay type: binding, human; conditions: read-out: KD (estimative), SPR; one-to-one model, SNAP25 via His-Tag/Ni-NTA, collagen 20μg/ml, 20 °C, OpenSPR
Summary of the method: as §3

- binding to SNAP25, ELISA [10]: did not bind to SNAP25
Compound: FAM-iRGD: FAM-labeled iRGD, another peptide with similar molecular weight and isoelectric point [reference compound]

- binding of SNAP25 to ECM proteins, array [18]: non-binding
Compound: collagen III: ECM protein on array

- binding to control protein, SPR [19]: no binding
- binding of SNAP25 to ECM proteins, array [18]: binding of SNAP25 to collagens V and VI
- Kd [21]: 7200 nM
Compound: collagen V: Human type V Collagen-Lyophilized (Southern Biotech, Cat # 1270–01)
- U87MG growth morphology on collagen-coated plates [20]: formed monolayers and presented particles attached to the plate

Second part, the compound before the results:

Compound: CC(=O)N[C@H]1CSSC[C@@H](C(N)=O)NC(=O)[C@H](CCC(=O)O)NC(=O)[C@H](CO)NC(=O)[C@H](CC(C)C)NC(=O)[C@H](CC(C)C)NC(=O)[C@@H]2CCCN2C(=O)[C@H](CO)NC(=O)[C@H](CCC(=O)O)NC1=O [CES] (Ac-CESPLLSEC-NH2; disulfide 1-9)
- effect on adhesion of U87MG cells to collagen VI-coated plates [1]: affected the adhesion of U87MG cells to collagen VI-coated plates
- cytotoxicity of peptide alone, U87MG [2]: did not elicit cytotoxicity
- Kd [3]: 24 nM
- dissociation rate upon washing with PBS, QCM ([3]; SNAP25 on PAH layer, washing with PBS): slow dissociation rate
- binding to control multilayer PAH-BSA, QCM [4]: did not bind to the control layers
- binding to control layer PAH, QCM [5]: did not bind to the control layers
- homing to blood vessels of AD brain ([6]; genetically modified mouse AD model, in vivo phage library screen, will be reported elsewhere): specifically accumulates (homes) in the blood vessels of AD brain

Compound: CDAGRKQKC [reference compound]
- target molecule (receptor) [7]: connective tissue growth factor (CTGF) bound to the vascular extracellular matrix
- recognition of AD brain vasculature ([6]; mouse AD model): recognize the vasculature of AD brain very early in the development of the disease

Compound: FAM-Ahx-CESPLLSEC-NH2 (disulfide) [FAM-CES]
- colocalization with CD31 in WT-GBM [8]: showed colocalization with CD31
- homing to WT-GBM tumors [8]: targeted WT-GBM tumors
- homing to healthy brain [9]: no homing to healthy brain
- binding to SNAP25, ELISA [10]: bound to SNAP25
- binding to Casein, ELISA [11]: not to Casein
- co-distribution with blood vessel marker CD31 in U87MG tumor ([12]; n=3, FAM/CD31 immunostaining): co-distributing with the blood vessel marker CD31
- colocalization with SNAP25 in U87MG tumors ([12]; n=3, FAM/SNAP25 immunostaining): apparent colocalization with SNAP25 in U87MG tumors
- tumor homing, orthotopic breast cancer [13]: no tumor homing

Compound: Vert-Ahx-CESPLLSEC-NH2 (disulfide) [CES-V]
- toxicity, irradiated, U87MG ([14]; 3μM conjugate, 30 min, 3 washes, 690nm laser 10 J/cm^2 (160 mW/cm^2)): significant toxicity
- difference in toxicity between irradiated CES-V and irradiated CtrlPep-V ([14]; 3μM, 690nm laser, compared across U87MG, LN229, SK-N-AS, HEK293T): only reached significance for U87MG
- toxicity, irradiated, SK-N-AS [15]: no toxicity
- toxicity, irradiated, HEK293T [16]: no toxicity
- toxicity, irradiated, LN229 [17]: significant toxicity

Compound: collagen I: ECM protein on array
- binding of SNAP25 to ECM proteins, array [18]: non-binding

Compound: collagen IV: ECM protein on array
- binding of SNAP25 to ECM proteins, array [18]: non-binding

Compound: collagen VI: Bovine Type VI Collagen-Solution (Southern Biotech Cat # 1300–02S)
- binding to control protein, SPR [19]: no binding
- binding of SNAP25 to ECM proteins, array [18]: binding of SNAP25 to collagens V and VI
- U87MG growth morphology on collagen-coated plates [20]: formed monolayers and presented particles attached to the plate
- Kd [21]: 15 nM
